Converted amounts (≈) assume the structure as drawn.
What was measured:
Alcaligenes faecalis [1] = test: Activity of Alcaligenes faecalis PER2 beta lactamase
Procedure, shortened: (§1)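 Purified recombinant PER-2 (expressed in E. coli BL21(DE3) from pET28a(+), IPTG-induced, Q-Sepharose purified). β-Lactam hydrolysis was followed spectrophotometrically at 30°C. For good substrates, Km and kcat came from initial rates. […] For poor substrates, kcat came from complete hydrolysis time courses.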

Citrobacter freundii = test: Antimicrobial activity against Citrobacter freundii 33587 isolate by agar dilution method; format: functional
Procedure, shortened: (§2)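 MICs were determined by agar dilution following CLSI guidelines, with inoculum applied by a Steers multipoint inoculator.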

Escherichia coli [2] = test: Antimicrobial activity against Escherichia coli CAG12177 by agar dilution method; format: functional; procedure, shortened: as §2
Escherichia coli [3] = test: Antimicrobial activity against Escherichia coli 33587-TC9 by agar dilution method; format: functional; procedure, shortened: as §2
[4] = target: T1, PER-2 beta-lactamase (Citrobacter freundii) (UniProt A2RP81); test: Ratio of Kcat to Km of Citrobacter freundii PER2 beta lactamase relative to cephalothin
T1 sequence (whole entry): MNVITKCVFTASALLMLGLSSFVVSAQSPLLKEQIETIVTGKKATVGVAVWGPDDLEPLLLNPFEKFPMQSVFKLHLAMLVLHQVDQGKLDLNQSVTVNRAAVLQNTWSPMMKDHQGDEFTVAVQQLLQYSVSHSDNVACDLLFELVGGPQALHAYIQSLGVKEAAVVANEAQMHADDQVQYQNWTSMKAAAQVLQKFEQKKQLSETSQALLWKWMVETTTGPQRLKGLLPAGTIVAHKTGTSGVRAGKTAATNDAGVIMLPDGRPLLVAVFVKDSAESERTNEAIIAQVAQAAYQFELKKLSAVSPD
Procedure, shortened: (§3)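 Purified recombinant PER-2 (E. coli BL21(DE3) expression, Q-Sepharose purification) was assayed spectrophotometrically at 30°C in 500 μl. kcat and Km came from initial steady-state rates.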

Alcaligenes faecalis [5] = test: Ratio of Kcat to Km of Alcaligenes faecalis PER2 beta lactamase; procedure, shortened: as §1
PER-2 beta-lactamase = target: T2, PER-2 beta-lactamase (Citrobacter freundii, UniProt A2RP81); test: Inhibition of Citrobacter freundii PER2 beta lactamase
T2 sequence (A2RP81 whole entry): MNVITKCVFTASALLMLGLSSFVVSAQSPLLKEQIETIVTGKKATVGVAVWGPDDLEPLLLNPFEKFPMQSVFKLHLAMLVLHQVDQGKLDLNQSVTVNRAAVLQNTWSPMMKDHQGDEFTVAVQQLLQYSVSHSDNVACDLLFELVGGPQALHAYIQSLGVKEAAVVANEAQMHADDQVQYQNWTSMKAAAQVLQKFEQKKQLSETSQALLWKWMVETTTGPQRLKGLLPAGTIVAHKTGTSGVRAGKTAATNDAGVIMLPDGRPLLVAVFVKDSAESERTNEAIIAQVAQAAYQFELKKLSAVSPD
Procedure, shortened: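 Purified recombinant PER-2 was incubated with the drug plus 100 μM nitrocefin as reporter substrate in 500 μl at 30°C. Residual enzyme activity was read spectrophotometrically. Apparent Km values were derived as competitive inhibitor constants (Ki).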

[6] = substrate: CC(=O)OCC1=C(C(=O)O)N2C(=O)[C@@H](NC(=O)Cc3cccs3)[C@H]2SC1; test: (§4) Activity of Citrobacter freundii PER2 beta lactamase
[7] = substrate: CC(C)(O/N=C(\C(=O)N[C@@H]1C(=O)N2C(C(=O)[O-])=C(C[n+]3ccccc3)CS[C@H]12)c1csc(N)n1)C(=O)O; test: as §4
[8] = substrate: CC1(C)S[C@@H]2[C@H](NC(=O)Cc3ccccc3)C(=O)N2[C@H]1C(=O)O; test: as §4
[9] = substrate: CC1(C)S[C@@H]2[C@H](NC(=O)[C@H](N)c3ccccc3)C(=O)N2[C@H]1C(=O)O; test: as §4
[10] = substrate: CCN1CCN(C(=O)N[C@@H](C(=O)N[C@@H]2C(=O)N3C(C(=O)O)=C(CSc4nnnn4C)CS[C@H]23)c2ccc(O)cc2)C(=O)C1=O; test: as §4
[11] = substrate: CCN1CCN(C(=O)N[C@@H](C(=O)N[C@@H]2C(=O)N3[C@@H]2SC(C)(C)[C@@H]3C(=O)O)c2ccccc2)C(=O)C1=O; test: as §4
[12] = substrate: CO/N=C(\C(=O)N[C@@H]1C(=O)N2C(C(=O)O)=C(COC(C)=O)CS[C@H]12)c1csc(N)n1; test: as §4
[13] = substrate: CO/N=C(\C(=O)N[C@@H]1C(=O)N2C(C(=O)O)=C(COC(N)=O)CS[C@H]12)c1ccco1; test: as §4
[14] = substrate: CO/N=C(\C(=O)N[C@@H]1C(=O)N2C(C(=O)[O-])=C(C[N+]3(C)CCCC3)CS[C@H]12)c1csc(N)n1; test: as §4
[15] = substrate: CO[C@@]1(NC(=O)Cc2cccs2)C(=O)N2C(C(=O)O)=C(COC(N)=O)CS[C@@H]21; test: as §4
[16] = substrate: C[C@@H](O)[C@H]1C(=O)N2C(C(=O)O)=C(SCCNC=N)C[C@H]12; test: as §4
[17] = substrate: C[C@H]1[C@H](NC(=O)/C(=N\OC(C)(C)C(=O)O)c2csc(N)n2)C(=O)N1S(=O)(=O)O; test: as §4
[18] = substrate: O=C(Cc1cccs1)N[C@@H]1C(=O)N2C(C(=O)O)=C(/C=C/c3ccc([N+](=O)[O-])cc3[N+](=O)[O-])CS[C@H]12; test: as §4
[19] = substrate: CC(=O)OCC1=C(C(=O)O)N2C(=O)[C@@H](NC(=O)Cc3cccs3)[C@H]2SC1; test: (§5) Ratio of Kcat to Km of Citrobacter freundii PER2 beta lactamase; procedure, shortened: as §3
[20] = substrate: CC(C)(O/N=C(\C(=O)N[C@@H]1C(=O)N2C(C(=O)[O-])=C(C[n+]3ccccc3)CS[C@H]12)c1csc(N)n1)C(=O)O; test: as §5; procedure, shortened: as §3
[21] = substrate: CC1(C)S[C@@H]2[C@H](NC(=O)Cc3ccccc3)C(=O)N2[C@H]1C(=O)O; test: as §5; procedure, shortened: as §3
[22] = substrate: CC1(C)S[C@@H]2[C@H](NC(=O)[C@H](N)c3ccccc3)C(=O)N2[C@H]1C(=O)O; test: as §5; procedure, shortened: as §3
[23] = substrate: CCN1CCN(C(=O)N[C@@H](C(=O)N[C@@H]2C(=O)N3C(C(=O)O)=C(CSc4nnnn4C)CS[C@H]23)c2ccc(O)cc2)C(=O)C1=O; test: as §5; procedure, shortened: as §3
[24] = substrate: CCN1CCN(C(=O)N[C@@H](C(=O)N[C@@H]2C(=O)N3[C@@H]2SC(C)(C)[C@@H]3C(=O)O)c2ccccc2)C(=O)C1=O; test: as §5; procedure, shortened: as §3
[25] = substrate: CO/N=C(\C(=O)N[C@@H]1C(=O)N2C(C(=O)O)=C(COC(C)=O)CS[C@H]12)c1csc(N)n1; test: as §5; procedure, shortened: as §3
[26] = substrate: CO/N=C(\C(=O)N[C@@H]1C(=O)N2C(C(=O)O)=C(COC(N)=O)CS[C@H]12)c1ccco1; test: as §5; procedure, shortened: as §3
[27] = substrate: CO/N=C(\C(=O)N[C@@H]1C(=O)N2C(C(=O)[O-])=C(C[N+]3(C)CCCC3)CS[C@H]12)c1csc(N)n1; test: as §5; procedure, shortened: as §3
[28] = substrate: C[C@H]1[C@H](NC(=O)/C(=N\OC(C)(C)C(=O)O)c2csc(N)n2)C(=O)N1S(=O)(=O)O; test: as §5; procedure, shortened: as §3
[29] = substrate: O=C(Cc1cccs1)N[C@@H]1C(=O)N2C(C(=O)O)=C(/C=C/c3ccc([N+](=O)[O-])cc3[N+](=O)[O-])CS[C@H]12; test: as §5; procedure, shortened: as §3

## CC(C)(O/N=C(\C(=O)N[C@@H]1C(=O)N2C(C(=O)[O-])=C(C[n+]3ccccc3)CS[C@H]12)c1csc(N)n1)C(=O)O [CEFTAZIDIME]
Alcaligenes faecalis [1]
  Km: 806 µM
Citrobacter freundii
  MIC: 128 µg/mL (≈ 234 µM)
Escherichia coli [2]
  MIC: ≤ 0.063 µg/mL
Escherichia coli [3]
  MIC: > 128 µg/mL
[4]
  Activity: 64%
Alcaligenes faecalis [5]
  kcat/Km: 0.03 µM⁻¹ s⁻¹

## CC(=O)OCC1=C(C(=O)O)N2C(=O)[C@@H](NC(=O)Cc3cccs3)[C@H]2SC1 [CEPHALOTHIN]
Citrobacter freundii
  MIC: 512 µg/mL (≈ 1290 µM)
Escherichia coli [2]
  MIC: 0.5 µg/mL (≈ 1.26 µM)
Escherichia coli [3]
  MIC: > 512 µg/mL
[4]
  Activity: 100%

## O=C(N[C@H](CO)[C@H](O)c1ccc([N+](=O)[O-])cc1)C(Cl)Cl [CHLORAMPHENICOL]
Citrobacter freundii
  MIC: > 32 µg/mL
Escherichia coli [2]
  MIC: 2 µg/mL (≈ 6.19 µM)
Escherichia coli [3]
  MIC: > 32 µg/mL

## C[C@@H](O)[C@H]1C(=O)N2C(C(=O)O)=C(SCCNC=N)C[C@H]12 [IMIPENEM ANHYDROUS]
Citrobacter freundii
  MIC: 0.063 µg/mL (≈ 0.21 µM)
Escherichia coli [2]
  MIC: ≤ 0.063 µg/mL
Escherichia coli [3]
  MIC: 0.125 µg/mL (≈ 0.418 µM)
PER-2 beta-lactamase
  Ki: 60 nM

## NC[C@H]1O[C@H](O[C@H]2[C@H](O)[C@@H](O[C@H]3O[C@H](CO)[C@@H](O)[C@H](N)[C@H]3O)[C@H](N)C[C@@H]2N)[C@H](O)[C@@H](O)[C@@H]1O [KANAMYCIN]
Citrobacter freundii
  MIC: > 128 µg/mL
Escherichia coli [2]
  MIC: ≤ 0.25 µg/mL
Escherichia coli [3]
  MIC: > 128 µg/mL

## CCn1cc(C(=O)O)c(=O)c2ccc(C)nc21 [NALIDIXIC ACID]
Citrobacter freundii
  MIC: 2 µg/mL (≈ 8.61 µM)
Escherichia coli [2]
  MIC: > 128 µg/mL
Escherichia coli [3]
  MIC: > 128 µg/mL

## CCN1CCN(C(=O)N[C@@H](C(=O)N[C@@H]2C(=O)N3[C@@H]2SC(C)(C)[C@@H]3C(=O)O)c2ccccc2)C(=O)C1=O [PIPERACILLIN]
Citrobacter freundii
  MIC: 256 µg/mL (≈ 495 µM)
Escherichia coli [2]
  MIC: 0.063 µg/mL (≈ 0.122 µM)
Escherichia coli [3]
  MIC: 256 µg/mL (≈ 495 µM)
PER-2 beta-lactamase
  Ki: 200 nM
[4]
  Activity: 30%

## CN(C)[C@@H]1C(O)=C(C(N)=O)C(=O)[C@@]2(O)C(O)=C3C(=O)c4c(O)cccc4[C@@](C)(O)[C@H]3C[C@@H]12 [TETRACYCLINE]
Citrobacter freundii
  MIC: 0.5 µg/mL (≈ 1.13 µM)
Escherichia coli [2]
  MIC: 32 µg/mL (≈ 72 µM)
Escherichia coli [3]
  MIC: 32 µg/mL (≈ 72 µM)

B1: PER-2 beta-lactamase (Citrobacter freundii), A2RP81 (protein)
chain: MNVITKCVFTASALLMLGLSSFVVSAQSPLLKEQIETIVTGKKATVGVAVWGPDDLEPLLLNPFEKFPMQSVFKLHLAMLVLHQVDQGKLDLNQSVTVNRAAVLQNTWSPMMKDHQGDEFTVAVQQLLQYSVSHSDNVACDLLFELVGGPQALHAYIQSLGVKEAAVVANEAQMHADDQVQYQNWTSMKAAAQVLQKFEQKKQLSETSQALLWKWMVETTTGPQRLKGLLPAGTIVAHKTGTSGVRAGKTAATNDAGVIMLPDGRPLLVAVFVKDSAESERTNEAIIAQVAQAAYQFELKKLSAVSPD
[6]
  Km: 9 µM
  kcat: 6 s⁻¹
[7]
  Km: 320 µM
  kcat: 140 s⁻¹
[8]
  Km: 16 µM
  kcat: 2 s⁻¹
[9]
  Km: 38 µM
  kcat: 12 s⁻¹
[10]
  Km: 5 µM
  kcat: 0.5 s⁻¹
[11]
  kcat: 0.04 s⁻¹
[12]
  Km: 46 µM
  kcat: 34 s⁻¹
[13]
  Km: 21 µM
  kcat: 6 s⁻¹
[14]
  Km: 16 µM
  kcat: 0.39 s⁻¹
[15]
  kcat: < 0.001 s⁻¹
[16]
  kcat: < 0.001 s⁻¹
[17]
  kcat: 0.23 s⁻¹
[18]
  Km: 32 µM
  kcat: 48 s⁻¹
[19]
  kcat/Km: 0.67 µM⁻¹ s⁻¹
[20]
  kcat/Km: 0.43 µM⁻¹ s⁻¹
[21]
  kcat/Km: 0.12 µM⁻¹ s⁻¹
[22]
  kcat/Km: 0.35 µM⁻¹ s⁻¹
[23]
  kcat/Km: 0.1 µM⁻¹ s⁻¹
[24]
  kcat/Km: 0.2 µM⁻¹ s⁻¹
[25]
  kcat/Km: 0.76 µM⁻¹ s⁻¹
[26]
  kcat/Km: 0.3 µM⁻¹ s⁻¹
[27]
  kcat/Km: 0.02 µM⁻¹ s⁻¹
[28]
  kcat/Km: 0.12 µM⁻¹ s⁻¹
[29]
  kcat/Km: 1.5 µM⁻¹ s⁻¹

Reference: ChEMBL document CHEMBL1150790, “Biochemical characterization of PER-2 and genetic environment of blaPER-2” (Antimicrob Agents Chemother, 2007)
